hERG protect: compounds protecting human hERG from proarrhythmic drug block. 0.51% of 310,000 active. CHO-hERG, FluxOR thallium flux, dofetilide IC70 present. activation (rescue from dofetilide block), less the hit threshold, % at 10 µM. Q12809;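 active means activation above the mean of controls blocked by dofetilide plus 5 SD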;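 further: thallium influx through hERG after potassium depolarization seen as dye fluorescence rise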
KCNK3 inh: human KCNK3 channel inhibition, primary screen. O14649. AID 602410. 0.84% of 340,000 active. CHO-KCNK3 thallium flux, FluxOR fluorescence; hits give low values. B-score at 10 µM;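 active means B-score under library mean minus 4 SD, starting fluorescence ratio at most library mean plus 5 SD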;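 further: more negative B-score means stronger inhibition of thallium flux through KCNK3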
Kir21 inh: Kir2.1 (mouse) channel inhibition; B-score at 10 µM; 0.85% of 310,000 active; HEK293-Kir2.1, FluxOR thallium flux fluorescence; hits give low values;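 active means fluorescence ratio B-score at or below minus 3 SD of library scores, with starting-brightness B-score within 2 SD, cut at about -4.2 in these data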;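 further: channel flux triggered by added potassium and thallium sulfate stimulus; B-score of peak minus minimum fluorescence over baseline after thallium stimulus; more negative B-score means stronger Kir2.1 block with less thallium influx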
KCNQ1 block: human KCNQ1 channel inhibition. P51787. CHO-K1 KCNQ1, FluxOR thallium flux fluorescence; hits give high values. B-score at 10 µM. 1.3% of 310,000 active;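 active means compounds whose thallium flux B-score, printed positive for inhibition, exceeds three library SD while starting fluorescence stays within three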;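 further: channel opened by potassium depolarization with thallium stimulus after 20 min compound exposure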
Target sequence (P51787 whole entry, looked up): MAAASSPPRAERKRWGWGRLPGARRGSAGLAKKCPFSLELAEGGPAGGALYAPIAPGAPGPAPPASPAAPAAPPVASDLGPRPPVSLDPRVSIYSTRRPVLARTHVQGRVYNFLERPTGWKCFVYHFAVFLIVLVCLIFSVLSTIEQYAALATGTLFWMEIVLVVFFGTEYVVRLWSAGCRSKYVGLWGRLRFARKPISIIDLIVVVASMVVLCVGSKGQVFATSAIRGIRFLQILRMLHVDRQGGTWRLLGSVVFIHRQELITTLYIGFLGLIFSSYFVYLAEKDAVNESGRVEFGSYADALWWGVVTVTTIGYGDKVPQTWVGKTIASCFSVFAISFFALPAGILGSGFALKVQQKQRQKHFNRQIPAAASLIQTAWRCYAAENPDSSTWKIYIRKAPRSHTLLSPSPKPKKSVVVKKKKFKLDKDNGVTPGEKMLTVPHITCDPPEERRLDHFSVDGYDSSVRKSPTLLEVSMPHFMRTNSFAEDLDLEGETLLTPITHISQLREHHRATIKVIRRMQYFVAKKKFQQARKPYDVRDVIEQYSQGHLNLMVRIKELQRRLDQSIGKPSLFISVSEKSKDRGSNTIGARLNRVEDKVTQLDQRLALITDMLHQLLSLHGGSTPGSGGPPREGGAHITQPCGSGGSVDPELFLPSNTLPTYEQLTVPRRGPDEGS
KCNK9 inh: inhibitors of human KCNK9 two-pore domain potassium channel. Q9NPC2. HEK293 KCNK9, FluxOR thallium flux fluorescence; hits give low values. B-score at 10 µM. 1.2% of 310,000 active;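 active means ratio B-score over 3 SD below the library mean, with starting fluorescence within 5 SD of its mean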;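 further: negative B-score means less thallium flux so channel inhibition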
KCNQ1 pot: potentiators or activators of human KCNQ1 potassium channel. 0.35% of 310,000 active. B-score at 10 µM. CHO-K1 KCNQ1, thallium flux FluxOR fluorescence; hits give high values. P51787;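 active means fluorescence ratio B-score, a plate-corrected score, at least three library SD, with initial intensity B-score within 5 SD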
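Test system: CHO-K1 cells stably expressing KCNQ1 / Medium: assay buffer / Also added: depolarizing K+/Tl+ stimulus, K2SO4 and Tl2SO4 each 12.5 mM in 5x stock / Incubation: 90 min dye loading and 20 min compound exposure, both at room temperature / Signal: thallium influx via FluxOR fluorescence, kinetic imaging / Evaluation: B score of baseline-normalized fluorescence ratio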
A number is an active result; n = inactive; x = no result given. A selection: hits, their analogues and other compounds. The true share with any hit is near 3.8%.

SMILES	hERG protect	KCNK3 inh	Kir21 inh	KCNQ1 block	KCNK9 inh	KCNQ1 pot
O=c1c(-c2ccccc2)nnc2sc(COc3ccc(Br)cc3)nn12	n	n	n	n	n	n
CC(C)CC(=O)/C(=C\c1ccc(Cl)cc1Cl)n1cncn1	n	n	-8.18	n	n	n
OC(CNCc1ccc(-c2ccccc2)cc1)c1ccccc1 (stereo not given)	n	n	n	n	n	n
COc1cccc(NC(=O)c2ccccc2-c2ccccc2)c1	n	n	-4.2	n	n	n
O=C1CCCCN1CCC(=O)N1CCCC(Nc2ccccc2)C1 (stereo not given)	n	n	n	n	n	n
c1ccc(Cc2nc3ccccc3n2Cc2ccccc2)cc1	n	n	-7.2	n	n	n
Cc1ccc(/C=C/C2=Cc3c(sc(NC(=O)CSc4n[nH]c(N)n4)c3C#N)C(C)(C)C2)o1	n	x	n	6	n	n
C/C(=N\OCc1ccc(C#N)cc1)c1cc2ccccc2o1	n	n	n	n	n	n
CCNc1ncnc2c1cnn2C1CCCO1 (stereo not given)	x	n	x	x	x	x
CC(C)c1cccc(C(C)C)c1NC(=O)COC(=O)[C@H](C)NC(N)=O	11	n	n	n	n	n
CN(CCOc1ccccc1Cl)Cc1ccccc1	n	n	n	n	n	n
COc1ccccc1NC(=O)CN1CCC(C(=O)c2ccc(F)cc2)CC1	n	n	n	n	n	n
Cc1ccc([N+](=O)[O-])cc1N=Nc1c(C)[nH]n(C(N)=S)c1=O	n	n	n	n	n	n
CC(NC(=O)/C(C#N)=C/c1ccc(Cl)c([N+](=O)[O-])c1)c1ccccc1 (stereo not given)	n	x	-5.5	n	n	n
CCOc1ccc(C2/C(=C(\O)c3ccc4c(c3)OCCO4)C(=O)C(=O)N2CCN2CCOCC2)cc1OCC (stereo not given)	n	n	n	n	n	n
COC(=O)c1ccsc1NC(=O)CCS(=O)(=O)c1ccc(Cl)cc1	n	n	n	n	n	n
CC(C)CN(CC(C)C)C(=O)Cc1coc2ccc3ccccc3c12	n	n	-5.8	n	n	n
Cc1ccnc(NC(=O)CNC(=O)c2ccc3c(c2)OCO3)c1	n	n	n	n	n	15
COc1ccc(-c2noc(CCCCC(=O)N3CCN(c4cc(C)ccc4C)CC3)n2)cc1	x	-11	x	x	x	x
CCc1ccc(/C=C/C(=O)c2cc(Br)ccc(=O)c2O)cc1	n	n	n	n	n	38
CC1=C(Nc2ccc(C(=O)O)cc2)C(=O)c2ccccc2C1=O	n	n	n	n	n	n
CCOc1ncccc1C(=O)Nc1ccc(C)c(S(=O)(=O)N2CCCCCC2)c1	x	n	x	x	x	x
N#C/C(=C(/O)c1ccc(-c2cccc([N+](=O)[O-])c2)o1)c1nc2ccccc2s1	n	n	n	7	n	n
COc1ccc(C[C@H]2CN3C(=NC[C@@H]3C(C)C)N2C[C@H](C)NC(=O)c2ccc(C)c(Br)c2)cc1	n	n	-7.9	n	n	n
S=c1[nH]c2cc(Cl)ccc2s1	55	n	n	n	n	74
SMILES	hERG protect	KCNK3 inh	Kir21 inh	KCNQ1 block	KCNK9 inh	KCNQ1 pot
Cc1ccc(-c2cc(C(=O)Nc3cc(C)ccc3O)no2)cc1	n	n	n	n	-7.8	n
CCCc1cc(=O)oc2c(C)c(OCC(=O)Nc3cccnc3)ccc12	n	n	n	n	n	n
COc1ccc(-n2cnc3ccccc3c2=O)c([N+](=O)[O-])c1	5.5	n	n	n	n	n
CCN1CCN(CCCOc2ccc(-c3ccccc3)cc2)CC1	n	x	-4.7	n	n	n
COCCn1c(-c2ccc(Cl)cc2Cl)nc2c(c(=O)c3ccccc3n2C)c1=O	n	n	n	n	n	n
CC(C)c1ccc(C2C3CSCC=C3C(C#N)=C(N)C2(C#N)C#N)cc1 (stereo not given)	n	x	n	12	n	n
NC(=O)c1ccccc1NC(=O)CN1CCOCC1	n	n	n	n	n	n
CC(C)C(NC(=O)c1ccco1)C(=O)NC1CCCCCC1 (stereo not given)	n	n	n	n	n	n
COCCNC(=O)c1c(CSc2ccccc2)noc1C(=O)NCc1ccccc1	n	n	n	n	n	n
c1ccc(COc2ccc(OCCCCN3CCCCC3)cc2)cc1	n	n	-4.7	n	n	n
CN1CCN(c2ccc(NC(=S)NC(=O)/C=C/c3ccco3)cc2)CC1	n	n	n	n	n	n
Cc1ccsc1/C=N/NC(=O)c1cccs1	n	n	n	n	n	n
CC1CC(C)CN(S(=O)(=O)c2ccc(NC(=O)[C@@H]3CCCN3C(=O)c3cccs3)cc2)C1 (stereo not given in full)	x	n	x	x	x	x
COc1cc(/C=N/Nc2nc(N3CCCC3)nc(N3CCCC3)n2)ccc1OCc1ccccc1F	10.9	n	n	n	n	n
COc1ccc(C=Nc2ccc3[nH]ncc3c2)c(O)c1	n	n	n	n	n	n
CC(=O)Nc1ccc(S(=O)(=O)N2CCC(C(=O)O)CC2)cc1	n	n	n	n	n	10
COC(=O)C1CN(S(=O)(=O)c2ccccc2)CCN1S(=O)(=O)c1ccccc1 (stereo not given)	n	n	n	n	-7.3	n
Cc1ccc(F)c(Oc2cc(NN3CCCCC3)c([N+](=O)[O-])cc2[N+](=O)[O-])c1	n	n	n	n	-7.33	n
COc1ccc([N+](=O)[O-])cc1NC(=O)CSCc1cc(C)cc(C)c1	n	n	-8.7	n	n	n
O=[N+]([O-])c1cccc(NC(=S)N2CCN(c3ccccn3)CC2)c1	n	n	n	n	n	n
CC(c1cccs1)N(Cc1ccco1)C(=S)Nc1ccc(F)c(Cl)c1 (stereo not given)	n	n	n	10	n	n
CC(C)CCn1c(SCC(=O)N2CC(=O)Nc3ccccc32)nc2scc(-c3cccs3)c2c1=O	n	n	n	n	n	n
O=C(CCc1ccc(S(=O)(=O)N2CCOCC2)cc1)Nc1ccc(F)cc1[N+](=O)[O-]	x	n	x	x	x	x
O=C1NCC(COCc2ccccc2)O1 (stereo not given)	n	n	n	n	n	n
Cc1cccc(NC(=O)CSCC(=O)N(C)Cc2ccc(Cl)c(Cl)c2)c1	x	n	x	x	x	x
SMILES	hERG protect	KCNK3 inh	Kir21 inh	KCNQ1 block	KCNK9 inh	KCNQ1 pot
O=C(Cn1cnc2c(nnn2Cc2ccccc2)c1=O)Nc1ccc2c(c1)OCCO2	n	n	n	n	n	n
CCn1cc(CN2CCCC(CO)(Cc3ccc(F)cc3)C2)c2ccccc21 (stereo not given)	n	n	-5.2	n	n	n
Cc1cccc(NS(=O)(=O)c2nnc(NC(=O)C3CCCCC3)s2)c1	n	n	n	n	n	n
Cc1ccccc1OCC(O)CNC1CCC(NCC(O)COc2ccccc2C)CC1 (stereo not given)	n	n	-5.5	n	n	n
CCOc1c2ccc(C(=O)NCc3ccc(OC)cc3)cc2nn1CCOC	n	n	n	n	n	n
COc1cc(C2NC(=O)CCC2[N+](=O)[O-])cc(OC)c1OC (stereo not given)	n	n	n	n	n	n

Assay outcomes deposited in PubChem by Johns Hopkins Ion Channel Center.
